This is a sample that favours compounds with a hit; in the whole collection about 2.5% have one here.
miR122 inh – miR-122 inhibition in Huh7 cells; activation (reporter increase), % at 12.5 µM; Huh7 miR-122 Renilla luciferase sensor, 48 h; neutral wells = 0, positive control = 100; hit rate 0.3% among 340,000;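 active means mean replicate activation score at least 90 and every replicate individually at or above 90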;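 further: higher luciferase means less miR-122 activity so hits act as miR-122 inhibitors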
FGF22 binding – shifts melting point of recombinant human FGF22; recombinant FGF22 thermal shift, SYPRO orange fluorescence; percent of sucrose octasulfate shift, DMSO zero; activity (Tm shift, normalised), % at 9.99 µM; hit rate 1.5% among 340,000;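 active means mean Tm shift, scaled 0 neutral to 100 positive control, at about 1.3% or above, every replicate too, limit read from the data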
Target sequence (Q9HCT0 whole entry, looked up): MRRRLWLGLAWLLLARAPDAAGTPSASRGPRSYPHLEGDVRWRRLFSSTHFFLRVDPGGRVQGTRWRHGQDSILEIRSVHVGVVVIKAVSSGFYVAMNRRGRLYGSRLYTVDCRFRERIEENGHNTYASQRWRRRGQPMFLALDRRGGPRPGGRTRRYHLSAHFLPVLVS
S100A4 MyoIIA – blocks human S100A4 binding to myosin IIA peptide; S100A4/TAMRA-MyoIIA peptide fluorescence polarization; inhibition, % at 10.7 µM; hit rate 0.14% among 360,000; AID 652163;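 active means mean inhibition of at least 70% across replicates, with every replicate also reaching that level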
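Material: S100A4 monomer protein / Buffer or medium: 50 mM HEPES pH 7.2, 10 mM CaCl2, 100 mM KCl / Times: 5 min incubation before reading / Benchmarks: neutral control DMSO, positive control TFP / Reagent: labelled myosin peptide probe, 5 nM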
E-selectin induc – induces E-selectin expression in human endothelial cells | P16581 | HUVEC E-selectin immunofluorescence imaging; normalized: neutral wells 0, TNF-alpha wells 100 | activation, % at 7.58 µM | hit rate 0.37% among 260,000;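 active means mean E-selectin-positive cell signal at least 10% of the positive control, reached in at least 60% of replicates, without over 20% cell loss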
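Assay system: HUVEC primary endothelial cells. Input: 3,000 HUVEC seeded per well. Doses: one compound dose added by pin transfer. Read-out basis: % PE-positive cells. Benchmarks: TNF-alpha high, DMSO low. Detection: immunofluorescence imaging. Buffer or medium: EGM-2, gelatin.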
SIRT5 inh – blocks human SIRT5 desuccinylation of peptide; Q9NXA8; Purified SirT5, succinyl-peptide AMC, trypsin-coupled fluorescence; inhibition, % at 15 µM; hit rate 1.1% among 330,000; in the data active means inhibition above about 15%
Target sequence (Q9NXA8 whole entry, looked up): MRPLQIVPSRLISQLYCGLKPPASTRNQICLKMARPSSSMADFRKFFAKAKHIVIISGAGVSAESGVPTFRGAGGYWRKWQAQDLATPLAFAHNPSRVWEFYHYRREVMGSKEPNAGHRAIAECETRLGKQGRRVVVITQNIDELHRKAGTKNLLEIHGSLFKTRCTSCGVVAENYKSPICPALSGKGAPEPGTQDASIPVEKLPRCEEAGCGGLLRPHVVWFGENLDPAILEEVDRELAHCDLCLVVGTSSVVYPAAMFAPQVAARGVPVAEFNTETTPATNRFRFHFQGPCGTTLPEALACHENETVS
Of the large screens only hits and unclear results are named; the others gave an inactive call.

COc1ccccc1S(=O)(=O)N(C)C[C@@H]1Oc2cc(C#CCC3CCCC3)ccc2S(=O)(=O)N([C@@H](C)CO)C[C@@H]1C	SIRT5 inh 17.0
C[C@H]1CCCCO[C@@H](CN(C)C(=O)C2CCCCC2)[C@@H](C)CN([C@@H](C)CO)C(=O)c2cc(NC(=O)Nc3ccc(F)cc3)ccc2O1	none
CC=Cc1ccc2n(c1=O)C[C@@H]1[C@@H](CO)[C@H](C(=O)N3CCc4ccccc4C3)[C@H]2N1Cc1ccncc1 (mixture of isomers)	FGF22 binding 1.5
COc1ccc(NS(=O)(=O)c2cc(NC(=O)c3cnc(C)cn3)ccc2N2CCCC2)cc1	none (no result: FGF22 binding, S100A4 MyoIIA, SIRT5 inh)
Cn1c(NC(=O)c2ccc(C(C)(C)C)cc2)cc(=O)n(C)c1=O	none
O=C(COc1ccc(S(=O)(=O)NC2CCCCC2)cc1)Nc1ccc2c(c1)OCCO2	miR122 inh 101
N#Cc1ccc(-c2ccc3c(c2)[C@@H]2[C@@H](CCN2C(=O)C2CCCC2)[C@H](CO)N3)cc1	none (no result: miR122 inh, FGF22 binding)
CCn1c(SCC(=O)N2CCCC2)nc2ccccc21	FGF22 binding 43.8 (no result: E-selectin induc)
COc1ccc2c3c(n(C)c2c1)[C@@H](CO)N(Cc1ccccc1)CC31CN(C(=O)Nc2cccc(F)c2)C1	none (no result: miR122 inh)
Cn1c(SCC(=O)N2CCCC2=O)nnc1-c1ccccc1F	FGF22 binding 43
CN(C(=O)c1ccc2c(c1)OCO2)C1(C)CCS(=O)(=O)C1 (stereo not given)	none (no result: miR122 inh)
CC1CC2(C)Oc3ccccc3CC2C(C)C1CNCCCN(C)C (stereo not given)	FGF22 binding 43.0 (no result: miR122 inh)
O=C(/C=C/c1ccc([N+](=O)[O-])cc1)OCc1cnc(-c2ccccc2)o1	FGF22 binding 44 (no result: miR122 inh, E-selectin induc)
CCOc1ccc(Cl)cc1S(=O)(=O)n1cnc2cc(C)c(C)cc21	miR122 inh 183 (no result: FGF22 binding, S100A4 MyoIIA, E-selectin induc, SIRT5 inh)
C[C@@H]1CN([C@@H](C)CO)C(=O)c2cc(NC(=O)c3ccncc3)ccc2O[C@@H](C)CCCCO[C@@H]1CN(C)Cc1ccc(C(F)(F)F)cc1	SIRT5 inh 16
OCCN(Cc1cccnc1)Cc1ccccn1	none (no result: miR122 inh)
CO[C@H]1CN(C)C(=O)c2ccc(NC(=O)c3ccc(-c4ccccc4)cc3)cc2OC[C@@H](C)NC[C@H]1C	none (no result: miR122 inh)
CC(=O)N1CC(=O)N2[C@@H](CO)[C@H](c3ccc(-c4ccc(C(=O)N(C)C)cc4)cc3)[C@@H]2C1	SIRT5 inh 23 (no result: miR122 inh, FGF22 binding)
COc1ccccc1CC(NC(C)=O)C(=O)NC1CCN(C(=O)c2ccc([N+](=O)[O-])cc2)CC1 (stereo not given)	FGF22 binding 44 (no result: miR122 inh, E-selectin induc)
O=[N+]([O-])c1ccc(F)c(CN2CCN(c3ncc(Cc4ccccc4)cn3)CC2)c1	none (no result: miR122 inh)
CCC(=O)c1c[nH]c(C(=O)N2CCN(c3ccccc3)CC2)c1	FGF22 binding 43 (no result: miR122 inh, E-selectin induc)
CCC(=O)N1C[C@@H](O)COC[C@@H]2O[C@@H](CC(=O)N3CCCCC3)CC[C@H]21	none
CCOc1cccc(=O)c2c(C)n(-c3ccc(C(=O)O)cc3)c(C)c12	SIRT5 inh 29
O=C(Nc1ccccc1)Nc1ccc2snnc2c1	none (no result: FGF22 binding, S100A4 MyoIIA, E-selectin induc, SIRT5 inh)
CCn1c(SCC(=O)N2CCCC2=O)nnc1-c1cccs1	none (no result: E-selectin induc)
COc1ccc(-c2c(O)c(C#N)c(-c3ccccc3)n(-c3ccc(OC)cc3)c2=O)cc1	miR122 inh 97 (no result: FGF22 binding, S100A4 MyoIIA, E-selectin induc, SIRT5 inh)
COc1ccc(-c2cnc3c(c2)C(=O)N([C@@H](C)CO)C[C@@H](C)[C@@H](CN(C)C(=O)C2CCC2)O3)cc1	none
CC(C)OCCCNC(=O)Cc1ccc(F)cc1	FGF22 binding 43 (no result: E-selectin induc)
O=C1CN(S(=O)(=O)Cc2ccccc2)C[C@H]2[C@@H](c3ccc(C#Cc4ccccc4)cc3)[C@H](CO)N12	SIRT5 inh 16 (no result: miR122 inh, FGF22 binding)
CC(C)NC(=O)Nc1ccc2c(c1)C(=O)N([C@@H](C)CO)C[C@H](C)[C@@H](CN(C)Cc1ccc(C(F)(F)F)cc1)O2	E-selectin induc 89
COC(=O)C1CCN(Cc2cc(=O)oc3cc(OC)ccc23)CC1	none (no result: FGF22 binding, S100A4 MyoIIA, E-selectin induc, SIRT5 inh)
O=C(Nc1nccs1)c1cccc2ccccc12	SIRT5 inh 18 (no result: E-selectin induc)

Bioassay records deposited in PubChem by Broad Institute.
